Measured values published in paper PMC6235520 (Science Advances, 2018).
Several values for one entry are separate records, joined by “and”; a condition that tells them apart may be missing. Identical values can stand only once. Like-named read-outs stand apart in the source and are kept apart here.

Experiments:
human KCNQ1 = human KCNQ1 (Homo sapiens, UniProt P51787); assay: Two-electrode voltage clamp of KCNQ1 expressed in Xenopus laevis oocytes; format: cell-based; settings: for negative shift in the voltage dependence of KCNQ1 activation: 100 μM compound; for effect on KCNQ1 gating kinetics (activation and deactivation rates): MTX 30 µM, CPT1 100 µM
KCNQ1-R243A/KCNE1 = assay: Two-electrode voltage clamp of KCNQ1-R243A/KCNE1 in Xenopus oocytes; format: cell-based, human; settings: MTX 10 μM; CPT1 100 µM
In short: (§1)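 Mutant channels were made by site-directed mutagenesis and expressed from human cRNA (α-subunit 10 ng per oocyte) in stage V–VI oocytes for 2–5 days at 16°C. Room-temperature TEVC used a pH 7.6 Hepes-buffered bath with 4 mM KCl. Compound was perfused for 3 min, then currents were recorded at −80 to +40 mV in 20-mV steps. Fold current augmentation was plotted against voltage.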

KCNQ1-R243A = assay: Two-electrode voltage clamp of KCNQ1-R243A mutant in Xenopus oocytes; format: cell-based, human; settings: MTX 10 μM; CPT1 100 µM
In short: as §1

KCNQ1-KCNE4 = assay: Two-electrode voltage clamp of KCNQ1-KCNE4 in Xenopus oocytes; format: cell-based, human; settings: 30 μM
In short: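 Oocytes (stage V–VI, defolliculated) were co-injected with human KCNQ1 and KCNE4 cRNAs (α-subunit 10 ng total) and kept 2–5 days at 16°C. TEVC was run at room temperature in 4 mM KCl/96 mM NaCl Hepes bath, pH 7.6, after 3-min gravity perfusion of 30 μM test compound. Raw tail currents at −30 mV followed prepulses from −80 to +40 mV; n = 5.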

BK = settings: cited from earlier work
[1] = rats fed Mallotus philippensis extract; cited from earlier work
KCNQ1-KCNE3 = assay: Two-electrode voltage clamp of KCNQ1-KCNE3 in Xenopus oocytes; format: cell-based, human; settings: 30 μM, across the voltage range studied
In short: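 Human KCNQ1 and KCNE3 cRNAs were injected into defolliculated stage V–VI oocytes (α-subunit cRNA 10 ng total per oocyte) and held 2–5 days at 16°C in Barth's with penicillin/streptomycin. Room-temperature TEVC used bath 96 mM NaCl, 4 mM KCl, 1 mM MgCl2, 1 mM CaCl2, 10 mM Hepes pH 7.6. Test compound was perfused 3 min at 1 ml/min. Prepulses were −80 to +40 mV in 20-mV steps, with tails at −30 mV; n = 8.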

KCNQ2/3 channels = settings: cited from earlier work
KCNQ1-KCNE1 = KCNQ1-KCNE1 (Homo sapiens, UniProt P51787); assay: Two-electrode voltage clamp of KCNQ1-KCNE1 in Xenopus oocytes; format: cell-based
KCNQ2/KCNQ3-R242A = assay: Two-electrode voltage clamp of KCNQ2/KCNQ3-R242A in Xenopus oocytes; format: cell-based, human; settings: compared with KCNQ2-R213A/KCNQ3 and wild type
hERG = settings: cited from earlier work
KCNQ2-R213A/KCNQ3 = assay: Two-electrode voltage clamp of KCNQ2-R213A/KCNQ3 in Xenopus oocytes; format: cell-based, human; settings: at a given voltage
KCNQ1 = settings: cited from earlier work
[2] = cited from earlier work
KCNQ2-R213A/KCNQ3-R242A = assay: Two-electrode voltage clamp of KCNQ2-R213A/KCNQ3-R242A; format: cell-based, human
[3] = Pharmacokinetics in rats fed Mallotus philippensis extract; settings: equates to 2 μg/ml

KCNQ1-KCNE1, sequence (P51787 whole entry): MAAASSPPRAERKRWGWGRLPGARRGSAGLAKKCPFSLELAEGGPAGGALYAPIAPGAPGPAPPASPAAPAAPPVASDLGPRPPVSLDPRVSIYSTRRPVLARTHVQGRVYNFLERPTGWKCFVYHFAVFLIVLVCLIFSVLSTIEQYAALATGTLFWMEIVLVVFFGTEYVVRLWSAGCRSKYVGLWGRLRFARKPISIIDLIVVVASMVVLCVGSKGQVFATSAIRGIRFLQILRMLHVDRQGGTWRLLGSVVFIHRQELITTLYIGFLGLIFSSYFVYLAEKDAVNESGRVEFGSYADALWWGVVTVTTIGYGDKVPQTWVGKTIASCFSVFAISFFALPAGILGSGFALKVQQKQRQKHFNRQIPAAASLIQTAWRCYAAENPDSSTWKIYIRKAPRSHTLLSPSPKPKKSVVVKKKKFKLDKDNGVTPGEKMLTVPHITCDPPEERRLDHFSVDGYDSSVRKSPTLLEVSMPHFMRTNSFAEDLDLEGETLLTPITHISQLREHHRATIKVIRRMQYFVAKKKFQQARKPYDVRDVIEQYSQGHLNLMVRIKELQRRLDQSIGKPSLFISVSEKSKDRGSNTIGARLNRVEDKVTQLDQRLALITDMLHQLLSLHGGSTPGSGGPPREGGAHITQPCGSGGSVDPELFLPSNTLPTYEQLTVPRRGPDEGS
human KCNQ1, sequence (P51787 whole entry): as the sequence (P51787 whole entry) above

CCC1=C(O)C(=O)CC1 [CPT1, 3-ethyl-2-hydroxy-2-cyclopenten-1-one]
EC50 (human KCNQ1): 0.1 µM | negative shift in the voltage dependence of KCNQ1 activation (human KCNQ1): −5 mV | potency on KCNQ1 relative to MTX (human KCNQ1; CPT1 versus MTX): 100 fold | effect on KCNQ1 gating kinetics (activation and deactivation rates) (human KCNQ1): statistically significant speeding of activation and slowing of deactivation | KCNQ1 current fold increase (human KCNQ1; at −60 mV, 100 μM): 2.7 fold | sensitivity of KCNQ1-R243A/KCNE1 complexes to compound (KCNQ1-R243A/KCNE1): eliminated | sensitivity of KCNQ1-R243A to compound (KCNQ1-R243A): eliminated

CC(=O)c1c(O)c(C)c(O)c(Cc2c(O)c3c(c(C(=O)/C=C/c4ccccc4)c2O)OC(C)(C)C=C3)c1O [MTX, mallotoxin]
effect on KCNQ1-KCNE4 activity (KCNQ1-KCNE4): minor augmentation | effect on BK potassium channel (BK): activate | oral bioavailability [1]: > 20% | plasma concentrations [1]: > 2000 ng/mL | effect on KCNQ1-KCNE3 channels (KCNQ1-KCNE3): moderately inhibited | effect on KCNQ2/3 channels (KCNQ2/3 channels): activates | EC50 (KCNQ1-KCNE1): 27.9 ± 0.3 µM | shift of V0.5 of activation of KCNQ1-KCNE1 (KCNQ1-KCNE1; 30 μM MTX): −45 mV | effect on KCNQ1-KCNE1 currents (KCNQ1-KCNE1; 30 μM, across the voltage range tested): strongly augmented | efficacy of MTX on KCNQ2/KCNQ3-R242A channels (KCNQ2/KCNQ3-R242A): even more efficacious | effect on hERG potassium channel (hERG): activate | MTX-induced shift in the V0.5 of activation versus wild-type KCNQ2/3 (KCNQ2-R213A/KCNQ3): slightly greater | effect on KCNQ1 potassium channel (KCNQ1): activate | shift in KCNQ1 activation voltage dependence (human KCNQ1; 30 μM MTX): −27 mV | effect on KCNQ1 current in presence of UCL2077 (human KCNQ1; 30 μM MTX, UCL2077 10 μM, hyperpolarized voltages): still augmented | rescue of KCNQ1 from inhibition by UCL2077 (human KCNQ1; 30 μM MTX, UCL2077 10 μM, positive voltages): ineffective | negative shift in the voltage dependence of KCNQ1 activation (human KCNQ1): −27 mV | MTX effects on KCNQ1 in high extracellular K+ (human KCNQ1; 50 mM extracellular K+, 10 µM MTX): preserved | EC50 (human KCNQ1; EC50 (dose response) for the ΔV0.5 activation of KCNQ1): 9.4 ± 0.1 µM | EC50 (human KCNQ1; KCNQ1 activation EC50, at −40 mV): 9.9 µM and 10 µM | effect on KCNQ1 gating kinetics (activation and deactivation rates) (human KCNQ1): speeded KCNQ1 activation and slowed its deactivation | KCNQ1 current fold increase (human KCNQ1; at −40 mV, 30 μM): 5.4 fold | toxicity [2]: toxic in large doses | sensitivity of RA-RA KCNQ2/3 channels to MTX (KCNQ2-R213A/KCNQ3-R242A): insensitive | sensitivity of KCNQ1-R243A/KCNE1 complexes to compound (KCNQ1-R243A/KCNE1): completely insensitive | sensitivity of KCNQ1-R243A to compound (KCNQ1-R243A): completely insensitive | plasma level converted to molar concentration [3]: 4 µM
